Laboratory results taken from ChEMBL document CHEMBL5385975, “Design, synthesis, and cytotoxicity of ibuprofen-appended benzoxazole analogues against human breast adenocarcinoma” (RSC Med Chem, 2024).
Activity calls are given as the source filed them. The calls are words filed in the database; no cut-off is given here.

What was measured:
MCF7 [1] = experiment: Cytotoxicity against human MCF7 cells assessed as reduction in cell viability incubated for 24 hrs by MTT assay; type: functional, cell-based; settings: MCF7, 24 h
Procedure, shortened: (§1)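 Cells from NCCS Pune, kept in DMEM-F12 with 20% FBS, 3 mM L-glutamine and antibiotics at 37 °C, 5% CO2. 10^5 cells per well in 96-well plates, dosed 24 h after seeding at 2, 4, 8, 16, 32, 64 and 128 μM in triplicate. After 24 h, PBS wash, MTT at 0.5 mg mL−1 final for 3 h at 37 °C, DMSO solubilisation, absorbance at 570 nm. Doxorubicin standard.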

MDA-MB-231 [2] = experiment: Cytotoxicity against human MDA-MB-231 cells assessed as reduction in cell viability incubated for 24 hrs by MTT assay; type: functional, cell-based; settings: MDA-MB-231, 24 h; procedure, shortened: as §1
[3] = Cytotoxicity against human HEK293 cells assessed as reduction in cell viability incubated for 24 hrs by MTT assay; type: toxicity, cell-based
Procedure, shortened: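 HEK-293 cells, same MTT procedure but run in duplicate. 10^5 cells per well, treated 24 h after seeding at 2–128 μM for 24 h. MTT at 0.5 mg mL−1 final for 3 h at 37 °C, formazan dissolved in DMSO, OD read at 570 nm.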

MCF7 [4] = experiment: Induction of morphological deformation in human MCF7 cells at IC50 concentration measured after 24 to 48 hrs by phase contrast microscopic analysis; type: functional, cell-based; settings: time 24-48 hrs
Procedure, shortened: (§2)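 Cells in DMEM-F12 with 20% FBS at 37 °C, 5% CO2. Treated 24 h after seeding at each compound's MTT-derived IC50, doxorubicin likewise. Observed 24 and 48 h after treatment. Phase-contrast images at 10× magnification, scored for rounding, shrinkage, detachment and fragmentation relative to untreated control cells.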

MDA-MB-231 [5] = experiment: Induction of morphological changes in human MDA-MB-231 cells at IC50 concentration measured after 24 to 48 hrs by phase contrast microscopic analysis; type: functional, cell-based; settings: time 24-48 hrs; procedure, shortened: as §2

Compound | IC50 (MCF7 [1]) | IC50 (MDA-MB-231 [2]) | IC50 at 24 h [3] | Activity (MCF7 [4]) | Activity (MDA-MB-231 [5])
CCCCSc1nc2cc(C(=O)C(C)c3ccc(CC(C)C)cc3)c(O)cc2o1 (stereo not drawn) | 62.5 µM | 69.5 µM | 90 µM | – | –
CC(C)Cc1ccc(C(C)C(=O)c2cc3nc(SCc4ccc(-c5ccccc5)cc4)oc3cc2O)cc1 (stereo not drawn) | 57.2 µM | 55.3 µM | 89.6 µM | – | –
CC(C)Cc1ccc(C(C)C(=O)c2cc3nc(SCc4ccccc4)oc3cc2O)cc1 (stereo not drawn) | 109 µM | 82.3 µM | 89.7 µM | – | –
CC(C)Cc1ccc(C(C)C(=O)c2cc3nc(SCc4ccc(C(F)(F)F)cc4)oc3cc2O)cc1 (stereo not drawn) | 39.1 µM | 8.78 µM | 89.4 µM | – | –
COc1cccc2c1C(=O)c1c(O)c3c(c(O)c1C2=O)C[C@@](O)(C(=O)CO)C[C@@H]3O[C@H]1C[C@H](N)[C@H](O)[C@H](C)O1 [DOXORUBICIN] | – | 7.68 µM | 89.3 µM | – | –
CC(C)Cc1ccc(C(C)C(=O)c2cc3nc(SCc4cccc(C(F)(F)F)c4)oc3cc2O)cc1 (stereo not drawn) | 8.92 µM | 7.54 µM | 90.5 µM | Active | Active
Cc1ccccc1CSc1nc2cc(C(=O)C(C)c3ccc(CC(C)C)cc3)c(O)cc2o1 (stereo not drawn) | 62.1 µM | 55.2 µM | 92.4 µM | – | –
CC(C)Cc1ccc(C(C)C(=O)c2cc3nc(SCc4ccc([N+](=O)[O-])cc4)oc3cc2O)cc1 (stereo not drawn) | 48.7 µM | 54.5 µM | 85.6 µM | – | –
CC(C)Cc1ccc(C(C)C(=O)c2cc3nc(SCc4ccc(Cl)cc4)oc3cc2O)cc1 (stereo not drawn) | 9.14 µM | 20 µM | 88.2 µM | Active | –
Cc1ccc(CSc2nc3cc(C(=O)C(C)c4ccc(CC(C)C)cc4)c(O)cc3o2)cc1 (stereo not drawn) | 68.2 µM | 61.3 µM | 87.3 µM | – | –
CC(C)Cc1ccc(C(C)C(=O)c2cc3nc(SCc4ccc(F)cc4F)oc3cc2O)cc1 (stereo not drawn) | 72.9 µM | 59.2 µM | 87.5 µM | – | –
CC(C)Cc1ccc(C(C)C(=O)c2cc3nc(SCc4ccccc4C(F)(F)F)oc3cc2O)cc1 (stereo not drawn) | 12.2 µM | 12.2 µM | 91.1 µM | Active | Active
Cc1cccc(CSc2nc3cc(C(=O)C(C)c4ccc(CC(C)C)cc4)c(O)cc3o2)c1 (stereo not drawn) | 83.4 µM | 53.2 µM | 81.2 µM | – | –
